Series [1] deals with MOLT-4. As to the kind of experiment: Downregulation of cyclin E protein expression in human MOLT4 cells overexpressing TdT at 30 uM by Western blot analysis. It counts as functional, cell-based. In short, it runs like this: (§1)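 1 × 10^6 cells were incubated with or without compound, then lysed in cold buffer (50 mM Tris, 150 mM NaCl, 10 mM EDTA, 1% Triton) with protease inhibitors. Equal protein was run on 8–12% SDS-PAGE and blotted to nitrocellulose. Membranes were probed overnight at 4 °C with antibodies to cyclin E2, cyclin A, p53 or caspase 3, detected by HRP/ECL, and normalized to actin by densitometry.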

The target of series [2] is DNA nucleotidylexotransferase (Homo sapiens, UniProt P04053). As to the kind of experiment: Inhibition of human recombinant TdT using [3H]dNTP as substrate after 10 mins by scintillation counting analysis. In short, it runs like this: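 TdT was from Trevigen. TCA-precipitated radioactivity was counted. ID50 came from dose–response fitting. For kinetics, DNA or dNTP was varied at increasing inhibitor, and Ki was obtained via Cheng–Prusoff for a competitive model.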

For a further series, the target named is DNA polymerase beta (Homo sapiens, UniProt P06746). As to the kind of experiment: Inhibition of human recombinant DNA polymerase beta.
The subject of series [3] is HeLa. As to the kind of experiment: Downregulation of cyclin E protein expression in TdT-deficient human HeLa cells at 30 uM by Western blot analysis. It counts as ADME, cell-based. An outline of the steps:
as §1
(In general: Immunoblotting shows a protein as a band on a membrane.)

The subject of series [4] is HeLa. As to the kind of experiment: Cell cycle arrest in TdT-deficient human HeLa cells assessed as accumulation at G1 phase at 30 uM after 24 hrs by propidium iodide staining-based FACS flow cytometric analysis relative to vehicle-treated control. It counts as ADME. In short, it runs like this:
(§2)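 Cells at 2.5 × 10^5 cells/mL were treated 24 h with compound or vehicle. They were washed in PBS, trypsinized, and stained 30 min at 4 °C in the dark with 0.1% sodium citrate, 0.1% Triton X-100 and propidium iodide. Analysis was by FACScan flow cytometry, giving the percentage of cells in G0/G1, S and G2/M.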
On the technique in general: A flow cytometer gives signals particle by particle.

The subject of series [5] is MOLT-4. As to the kind of experiment: Cell cycle arrest in human MOLT4 cells overexpressing TdT assessed as accumulation at G1 phase at 30 uM after 24 hrs by propidium iodide staining-based FACS flow cytometric analysis relative to vehicle-treated control. It counts as functional. In short, it runs like this: as §2
Series [6] has as its target T1, DNA polymerase lambda (Homo sapiens) (UniProt Q9UGP5).
T1 sequence (whole entry): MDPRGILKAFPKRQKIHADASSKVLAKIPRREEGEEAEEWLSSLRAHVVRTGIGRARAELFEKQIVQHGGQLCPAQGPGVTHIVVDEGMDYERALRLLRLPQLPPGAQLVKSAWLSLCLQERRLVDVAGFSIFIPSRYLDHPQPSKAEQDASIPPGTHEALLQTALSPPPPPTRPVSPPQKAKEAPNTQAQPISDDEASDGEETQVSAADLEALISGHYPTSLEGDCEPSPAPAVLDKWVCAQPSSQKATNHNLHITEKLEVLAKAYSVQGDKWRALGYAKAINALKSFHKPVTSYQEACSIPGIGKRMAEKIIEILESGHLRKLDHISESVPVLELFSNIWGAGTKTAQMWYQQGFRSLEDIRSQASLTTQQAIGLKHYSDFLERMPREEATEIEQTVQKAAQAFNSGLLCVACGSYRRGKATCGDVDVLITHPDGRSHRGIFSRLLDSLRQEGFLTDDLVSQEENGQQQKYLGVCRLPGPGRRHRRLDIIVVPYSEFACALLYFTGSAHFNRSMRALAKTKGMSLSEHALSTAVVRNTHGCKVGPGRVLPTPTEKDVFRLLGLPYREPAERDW
As to the kind of experiment: Inhibition of human recombinant full length DNA polymerase lambda TdT-like activity using [3H]dNTP as substrate after 10 mins by scintillation counting analysis. An outline of the steps:
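Full-length recombinant human pol λ (>90% pure) was tested for template-independent activity. Acid-insoluble radioactivity was counted, and ID50 came from dose–response fitting.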

Series [7] has as its system MOLT-4. As to the kind of experiment: Cell cycle arrest in human MOLT4 cells overexpressing TdT assessed as decrease of cells in G2 phase at 30 uM after 24 hrs by propidium iodide staining-based FACS flow cytometric analysis relative to vehicle-treated control. More on the design: scale not given: the % may be the effect or the level left. Type of series: functional. In short, it runs like this: as §2

Series [8] addresses T1, DNA polymerase lambda (Homo sapiens). As to the kind of experiment: Inhibition of human recombinant full length DNA polymerase lambda using [3H]dTTP as substrate and 10 poly(dA)/oligo(dT) as template-primer after 15 mins by scintillation counting analysis. An outline of the steps: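 Recombinant full-length human pol λ at 50 nM was assayed with 0.2 μM poly(dA)/oligo(dT)10:1 (3′-OH ends) and 5 μM [3H]dTTP (5 Ci/mmol). Incubation was 15 min at 37 °C. TCA precipitates were scintillation counted.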

Series [9] has as its system HeLa. As to the kind of experiment: Cytotoxicity against TdT-deficient human HeLa cells assessed as growth inhibition after 24 to 48 hrs by MTT assay. Type of series: cell-based. An outline of the steps: (§3)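 MOLT-4 cells were grown in RPMI-1640 and HeLa cells in DMEM, with 10% FCS at 37 °C. Cells were seeded at 10^5 per well, given 24 h to attach, then exposed to compounds (0.1–100 range) for 24 or 48 h. MTT at 1 mg/mL was added for 2 h at 37 °C, formazan was dissolved in DMSO, and absorbance read at 550 nm versus 0.5% DMSO vehicle. IC50 was obtained by regression, in triplicate.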
In general terms: Formazan colour is commonly taken as a measure of viable cells.

Series [10] deals with MOLT-4. As to the kind of experiment: Cytotoxicity against human MOLT4 cells overexpressing TdT assessed as growth inhibition after 24 to 48 hrs by MTT assay. Type of series: functional, cell-based. An outline of the steps: as §3
Series [11] deals with HeLa. As to the kind of experiment: Cell cycle arrest in TdT-deficient human HeLa cells assessed as decrease of cells in G2 phase at 30 uM after 24 hrs by propidium iodide staining-based FACS flow cytometric analysis relative to vehicle-treated control. More on the design: scale not given: the % may be the effect or the level left. It counts as ADME. An outline of the steps:
as §2

SMILES strings stand for the structures. Calls of active or inactive are those of the source. No cut-off for these calls is given here. Bounds are passed on as bounds.

Sequence of DNA nucleotidylexotransferase (P04053 whole entry): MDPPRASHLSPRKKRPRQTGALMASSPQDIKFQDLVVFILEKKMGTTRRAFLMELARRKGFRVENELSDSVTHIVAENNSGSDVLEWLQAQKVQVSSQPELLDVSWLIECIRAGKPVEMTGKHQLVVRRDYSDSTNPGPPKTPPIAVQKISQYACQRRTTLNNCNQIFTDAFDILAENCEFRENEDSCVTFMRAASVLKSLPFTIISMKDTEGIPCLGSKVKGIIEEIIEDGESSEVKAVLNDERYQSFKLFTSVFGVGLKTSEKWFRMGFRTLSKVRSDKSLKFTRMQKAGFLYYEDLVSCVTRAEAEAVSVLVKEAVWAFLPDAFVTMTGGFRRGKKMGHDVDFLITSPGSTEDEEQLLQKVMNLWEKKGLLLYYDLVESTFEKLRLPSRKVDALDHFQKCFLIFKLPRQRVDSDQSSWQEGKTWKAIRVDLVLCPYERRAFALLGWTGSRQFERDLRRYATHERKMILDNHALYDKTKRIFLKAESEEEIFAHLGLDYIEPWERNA

Turning to `CCCCn1cc(/C=C/C(=O)CC(=O)C(=O)O)c2ccccc21`, in the series on MOLT-4 [1], the outcome was Active. Moreover, the figures for the ID50 in [2], in series [6] and in series [8] were 26 µM, over 40 µM and over 40 µM, respectively. Besides, the IC50 (as a rule, the concentration that inhibits the measured activity by half) on DNA polymerase beta was over 40 µM; in the series on HeLa [9], 30 µM; in the series with MOLT-4 [10], 30 µM. Moreover, the Activity entry is “Toxic” in the series on HeLa [3]; 20% in the series with HeLa [4]; 20% in the series on MOLT-4 [5]; 10% in the series with MOLT-4 [7]; 10% in the series on HeLa [11].

These data come from ChEMBL document CHEMBL2440062, “New nucleotide-competitive non-nucleoside inhibitors of terminal deoxynucleotidyl transferase: discovery, characterization, and crystal structure in complex with the target” (J Med Chem, 2013).
